{"source": "ChEMBL document CHEMBL1649306", "about": "“Arylimidamide DB766, a potential chemotherapeutic candidate for Chagas' disease treatment” (Antimicrob Agents Chemother, 2010)", "key": {"Trypanosoma cruzi [1]": {"system": "Trypanosoma cruzi", "assay": "Antitrypanosomal activity against bloodstream forms of Trypanosoma cruzi Y after 24 hrs by light microscopy in presence of 96% mouse blood", "assay_type": "functional, organism-based", "procedure,_shortened": "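Bloodstream trypomastigotes held at 4°C in freshly isolated mouse blood (96%) with serial dilutions up to 32 μM. Live motile parasites counted by light microscopy in a Neubauer chamber, giving an IC50 for each exposure time.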"}, "Trypanosoma cruzi [2]": {"system": "Trypanosoma cruzi", "assay": "Antitrypanosomal activity against Trypanosoma cruzi Y infected in Swiss-Webster mouse assessed as decrease in parasite-induced weight loss at 100 mg/kg/day, ip administered 5 days post-infection for 10 consecutive days measured on day 120", "assay_type": "functional, organism-based", "procedure,_shortened": "(§1)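 Body weight of infected, treated mice followed from 0 to 120 dpi.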"}, "Trypanosoma cruzi [3]": {"system": "Trypanosoma cruzi", "assay": "Antitrypanosomal activity against Trypanosoma cruzi Y bloodstream forms infected in Swiss-Webster mouse assessed as reduction in parasite-induced weight loss in mouse at 25 mg/kg/day, ip administered 5 days postinfection for 10 consecutive days measured on day 120", "assay_type": "functional, organism-based", "procedure,_shortened": "as §1"}, "Mus musculus [4]": {"system": "Mus musculus", "assay": "Toxicity in […](H-2k) mouse assessed as effect on GPT level at 100 mg/kg/day, po", "assay_type": "organism-based", "parameters": "route oral", "details": "in vivo"}, "[5]": {"assay": "Cytotoxicity against Swiss-Webster mouse cardiomyocytes after 24 hrs by MTT assay", "assay_type": "cell-based, Cardiomyocyte", "details": "read-out: LC50", "procedure,_shortened": "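Primary embryonic cardiomyocytes from Swiss mice, uninfected, incubated 24 h or 72 h at 37°C, 5% CO2, with 0 to 96 μM in DMEM. MTT read at 490 nm; LC50 taken as concentration reducing viability by 50%; at least three experiments in duplicate.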"}, "Trypanosoma cruzi [6]": {"system": "Trypanosoma cruzi", "assay": "Antitrypanosomal activity against bloodstream forms of Trypanosoma cruzi Y infected in Swiss mouse cardiomyocytes assessed as parasite crista dilation at 10 ug/ml after 2 hrs by transmission electron microscopy", "assay_type": "functional, organism-based", "procedure,_shortened": "(§2)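 Y-strain bloodstream trypomastigotes treated 2 to 24 h at 37°C. Fixed 60 min at 4°C in 2.5% glutaraldehyde in 0.1 M cacodylate, pH 7.2. Postfixed 1 h at 4°C in 1% OsO4 with 0.8% potassium ferricyanide. Acetone-dehydrated, Epon-embedded, sections stained with uranyl acetate and lead citrate, ultrastructure examined by TEM.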"}, "Trypanosoma cruzi [7]": {"system": "Trypanosoma cruzi", "assay": "Antitrypanosomal activity against bloodstream forms of Trypanosoma cruzi Y infected in Swiss mouse cardiomyocytes assessed as parasite mitochondrial swelling at 10 ug/ml after 24 hrs by transmission electron microscopy", "assay_type": "functional, organism-based", "procedure,_shortened": "as §2"}, "Trypanosoma cruzi [8]": {"system": "Trypanosoma cruzi", "assay": "Antitrypanosomal activity against Trypanosoma cruzi Columbian bloodstream forms infected in C3H mouse assessed as decrease in parasite load at 25 mg/kg/day, ip administered 21 days postinfection measured on day 44", "assay_type": "functional", "parameters": "scale not given: the % may be the effect or the level left", "details": "route intraperitoneal", "procedure,_shortened": "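C3H/He mice infected i.p. with 10^2 Colombian strain bloodstream forms. Treatment started at parasitemia onset (21 dpi) with daily doses for 10 treatments, 0.1 ml i.p. Parasitemia measured by the Pizzi-Brener method; n ≥ 6 parasitemic mice per group.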"}, "Trypanosoma cruzi [9]": {"system": "Trypanosoma cruzi", "assay": "Antitrypanosomal activity against Trypanosoma cruzi 960 epimastigotes after 24 hrs by light microscopy", "assay_type": "functional, organism-based", "details": "Trypanosoma cruzi, 960, 24 h", "procedure,_shortened": "(§3)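 Epimastigotes from 5-day exponential cultures, 5 × 10^6 parasites/ml in LIT medium, incubated at 28°C up to 96 h with DB766 0 to 32 μM or Bz 0 to 250 μM. Counted daily in a Neubauer chamber. IC50 averaged from at least three determinations in duplicate.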"}, "Mus musculus [10]": {"system": "Mus musculus", "assay": "Toxicity in male Swiss-Webster mouse assessed as mortality at cumulative dose of 200 mg/kg, ip measured after 48 hrs", "assay_type": "organism-based", "parameters": "dose 200 mg/kg, route intraperitoneal", "details": "in vivo", "procedure,_shortened": "(§4)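 Uninfected 8–10-week-old female and male Swiss Webster and C3H/He (H-2k) mice injected i.p. on day 1 every 2 h with escalating doses: 5, 15, 30, 50 and 100 mg/kg (cumulative 20, 50, 100, 200 mg/kg). Toxic and subtoxic signs inspected on days 2–3 per OECD guidelines; tolerated dose set at 48 h.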"}, "Trypanosoma cruzi [11]": {"system": "Trypanosoma cruzi", "assay": "Antitrypanosomal activity against Trypanosoma cruzi Columbian bloodstream forms infected in C3H mouse assessed as reduction in parasite-induced weight loss at 50 mg/kg/day, ip administered 5 days postinfection for 10 consecutive days measured after 120 days", "assay_type": "functional, organism-based", "procedure,_shortened": "as §1"}, "Mus musculus [12]": {"system": "Mus musculus", "assay": "Toxicity in female Swiss-Webster mouse assessed as mortality at cumulative dose of 200 mg/kg, ip measured after 48 hrs", "assay_type": "organism-based", "parameters": "dose 200 mg/kg, route intraperitoneal", "details": "in vivo", "procedure,_shortened": "as §4"}, "Trypanosoma cruzi [13]": {"system": "Trypanosoma cruzi", "assay": "Antitrypanosomal activity against Trypanosoma cruzi RBVIII epimastigotes after 24 hrs by light microscopy", "assay_type": "functional, organism-based", "procedure,_shortened": "as §3"}, "Mus musculus [14]": {"system": "Mus musculus", "assay": "Hepatotoxicity against Swiss-Webster mouse assessed as GPT at 100 mg/kg/day measured after 14 days postinfection", "assay_type": "toxicity, organism-based", "details": "in vivo, 336 h"}, "Trypanosoma cruzi [15]": {"system": "Trypanosoma cruzi", "assay": "Antitrypanosomal activity against Trypanosoma cruzi Y bloodstream forms infected in Swiss-Webster mouse assessed as reduction in parasite-induced weight loss at 100 mg/kg/day, ip administered 5 days postinfection for 10 consecutive days measured after 120 days", "assay_type": "functional, organism-based", "procedure,_shortened": "as §1"}, "Trypanosoma cruzi [16]": {"system": "Trypanosoma cruzi", "assay": "Antitrypanosomal activity against Trypanosoma cruzi Y bloodstream forms infected in Swiss-Webster mouse assessed as decrease in parasite load at 50 mg/kg/day, ip administered 5 days postinfection for 10 consecutive days measured after 8 days", "assay_type": "functional", "parameters": "scale not given: the % may be the effect or the level left", "details": "route intraperitoneal", "procedure,_shortened": "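Eight-week-old male Swiss mice infected i.p. with 10^4 Y-strain bloodstream trypomastigotes; parasitemia-positive mice only (n ≥ 6). Dosing i.p. (0.2 ml) daily for 10 consecutive days from parasitemia onset (5 dpi). Parasitemia at the 8 dpi peak counted by Pizzi-Brener method; reduction relative to infected untreated group.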"}, "Mus musculus [17]": {"system": "Mus musculus", "assay": "Toxicity in male Swiss-Webster mouse assessed as weight loss at cumulative dose of 200 mg/kg, ip measured after 48 hrs", "assay_type": "organism-based", "parameters": "dose 200 mg/kg, route intraperitoneal", "details": "in vivo", "procedure,_shortened": "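Acute toxicity in 8–10-week-old Swiss Webster mice. i.p. injections every 2 h of 5, 15, 30, 50 and 100 mg/kg (cumulative 200 mg/kg) on day 1. Toxic and subtoxic signs inspected on days 2 and 3 per OECD guidelines; outcome read 48 h after injection.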"}, "Mus musculus [18]": {"system": "Mus musculus", "assay": "Toxicity in […](H-2k) mouse assessed as effect on creatine kinase level at 100 mg/kg/day, ip", "assay_type": "organism-based", "parameters": "route intraperitoneal", "details": "in vivo"}, "Trypanosoma cruzi [19]": {"system": "Trypanosoma cruzi", "assay": "Antitrypanosomal activity against Trypanosoma cruzi Y bloodstream forms infected in Swiss-Webster mouse assessed as decrease in cardiac parasite load at 100 mg/kg/day, ip administered 5 days postinfection for 10 alternate days measured after 14 days postinfection", "assay_type": "functional, Heart", "parameters": "scale not given: the % may be the effect or the level left", "details": "route intraperitoneal"}, "Trypanosoma cruzi [20]": {"system": "Trypanosoma cruzi", "assay": "Antitrypanosomal activity against Trypanosoma cruzi Columbian bloodstream forms infected in C3H mouse assessed as decrease in parasite load at 25 mg/kg/day, ip administered 5 days postinfection for 10 consecutive days measured after 120 days", "assay_type": "functional, organism-based"}, "Mus musculus [21]": {"system": "Mus musculus", "assay": "Cytotoxicity against Swiss-Webster mouse assessed as effect on creatine kinase at 100 mg/kg/day measured after 14 days postinfection", "assay_type": "organism-based", "details": "in vivo, 336 h"}, "Trypanosoma cruzi [22]": {"system": "Trypanosoma cruzi", "assay": "Antitrypanosomal activity against Trypanosoma cruzi Columbian bloodstream forms infected in C3H mouse assessed as decrease in parasite-induced cardiac inflammation at 100 mg/kg/day, ip administered 5 days postinfection for 10 consecutive days measured after 43 days", "assay_type": "functional, Heart", "parameters": "scale not given: the % may be the effect or the level left", "details": "route intraperitoneal", "procedure,_shortened": "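Male C3H/He mice infected i.p. with 5 × 10^3 Colombian strain bloodstream forms, given 100 mg/kg/day i.p. daily for 10 days. At 43 dpi, H&E-stained 3 μm heart sections scored for amastigote nests and infiltrates (>10 mononuclear cells) over at least 100 fields. Three sections each from at least three mice.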"}, "Trypanosoma cruzi [23]": {"system": "Trypanosoma cruzi", "assay": "Antitrypanosomal activity against Trypanosoma cruzi Columbian bloodstream forms infected in C3H mouse assessed as reduction in parasite-induced weight loss at 100 mg/kg/day, po administered 5 days postinfection for 10 consecutive days measured after 120 days", "assay_type": "functional, organism-based", "procedure,_shortened": "as §1"}}, "note": "Calls of active or inactive are those of the source. No cut-off for these calls is given here.", "data": [{"smiles": "CC(C)Oc1cc(NC(=N)c2ccccn2)ccc1-c1ccc(-c2ccc(NC(=N)c3ccccn3)cc2OC(C)C)o1", "values": [{"measurement": "IC50", "setting": "Trypanosoma cruzi [1]", "result": 0.06, "unit": "µM"}, {"measurement": "Activity", "setting": "Trypanosoma cruzi [2]", "result": "inactive"}, {"measurement": "Activity", "setting": "Trypanosoma cruzi [3]", "result": "inactive"}, {"measurement": "Activity", "setting": "Mus musculus [4]", "result": "Non-toxic"}, {"measurement": "CC50 at 24 h", "setting": "[5]", "result": "> 32", "unit": "µM"}, {"measurement": "Activity", "setting": "Trypanosoma cruzi [6]", "result": "Active"}, {"measurement": "Activity", "setting": "Trypanosoma cruzi [7]", "result": "Active"}, {"measurement": "Activity", "setting": "Trypanosoma cruzi [8]", "result": 73, "unit": "%"}, {"measurement": "IC50", "setting": "Trypanosoma cruzi [9]", "result": 0.09, "unit": "µM"}, {"measurement": "IC90", "setting": "Trypanosoma cruzi [9]", "result": 0.28, "unit": "µM"}, {"measurement": "Activity", "setting": "Mus musculus [10]", "result": "Non-toxic"}, {"measurement": "Activity", "setting": "Trypanosoma cruzi [11]", "result": "Active"}, {"measurement": "Activity", "setting": "Mus musculus [12]", "result": "Non-toxic"}, {"measurement": "IC50", "setting": "Trypanosoma cruzi [13]", "result": 0.18, "unit": "µM"}, {"measurement": "IC90", "setting": "Trypanosoma cruzi [13]", "result": 0.44, "unit": "µM"}, {"measurement": "Activity", "setting": "Mus musculus [14]", "result": "Non-toxic"}, {"measurement": "Activity", "setting": "Trypanosoma cruzi [15]", "result": "Active"}, {"measurement": "Activity", "setting": "Trypanosoma cruzi [16]", "result": 98, "unit": "%"}, {"measurement": "Activity", "setting": "Mus musculus [17]", "result": 10, "unit": "%"}, {"measurement": "Activity", "setting": "Mus musculus [18]", "result": "Non-toxic"}, {"measurement": "Activity", "setting": "Trypanosoma cruzi [19]", "result": 94, "unit": "%"}, {"measurement": "Activity", "setting": "Trypanosoma cruzi [20]", "result": "Active"}, {"measurement": "Activity", "setting": "Mus musculus [21]", "result": "Non-toxic"}, {"measurement": "Activity", "setting": "Trypanosoma cruzi [22]", "result": 75, "unit": "%"}, {"measurement": "Activity", "setting": "Trypanosoma cruzi [23]", "result": "inactive"}]}]}
